Results reported in ChEMBL document CHEMBL1152266, “Synthesis of 3,6-diazabicyclo[3.1.1]heptanes as novel ligands for neuronal nicotinic acetylcholine receptors” (Bioorg Med Chem Lett, 2008).

Tests used:
[1] = target: Neuronal acetylcholine receptor; alpha4/beta2 (Rattus norvegicus, UniProt P09483+P12390); test: Displacement of [3H]epibatidine form alpha4beta2 nAChR in rat cortex
In short: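 Radioligand binding in rat cortex tissue using [³H]-epibatidine to label α4β2 sites. Ki reported as the mean (% coefficient of variation) of three independent determinations.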

[2] = target: Neuronal acetylcholine receptor subunit alpha-7 (Rattus norvegicus, UniProt Q05941); test: Displacement of [3H]alpha-bungarotoxin form alpha7 nAChR in rat cortex
Chain of Neuronal acetylcholine receptor subunit alpha-7 (Q05941 whole entry): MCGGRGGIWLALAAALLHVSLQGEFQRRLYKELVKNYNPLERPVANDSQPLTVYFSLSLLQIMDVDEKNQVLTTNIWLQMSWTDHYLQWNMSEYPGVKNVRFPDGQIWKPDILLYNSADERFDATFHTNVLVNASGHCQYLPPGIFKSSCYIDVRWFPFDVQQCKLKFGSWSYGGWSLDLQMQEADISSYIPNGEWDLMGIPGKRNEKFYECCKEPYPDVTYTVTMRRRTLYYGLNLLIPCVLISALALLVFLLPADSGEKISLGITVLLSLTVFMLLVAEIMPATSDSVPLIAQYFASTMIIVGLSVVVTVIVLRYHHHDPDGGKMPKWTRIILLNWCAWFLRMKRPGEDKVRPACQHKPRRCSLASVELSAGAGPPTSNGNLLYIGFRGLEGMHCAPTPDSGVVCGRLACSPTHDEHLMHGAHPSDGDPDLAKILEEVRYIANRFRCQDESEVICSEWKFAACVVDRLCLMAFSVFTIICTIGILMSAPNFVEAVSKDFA

Rattus norvegicus = species: Rattus norvegicus; test: Selectivity ratio of Ki for rat alpha7 nAChR to Ki for rat alpha4beta2 nAChR

Chain of Neuronal acetylcholine receptor; alpha4/beta2 (P09483 whole entry): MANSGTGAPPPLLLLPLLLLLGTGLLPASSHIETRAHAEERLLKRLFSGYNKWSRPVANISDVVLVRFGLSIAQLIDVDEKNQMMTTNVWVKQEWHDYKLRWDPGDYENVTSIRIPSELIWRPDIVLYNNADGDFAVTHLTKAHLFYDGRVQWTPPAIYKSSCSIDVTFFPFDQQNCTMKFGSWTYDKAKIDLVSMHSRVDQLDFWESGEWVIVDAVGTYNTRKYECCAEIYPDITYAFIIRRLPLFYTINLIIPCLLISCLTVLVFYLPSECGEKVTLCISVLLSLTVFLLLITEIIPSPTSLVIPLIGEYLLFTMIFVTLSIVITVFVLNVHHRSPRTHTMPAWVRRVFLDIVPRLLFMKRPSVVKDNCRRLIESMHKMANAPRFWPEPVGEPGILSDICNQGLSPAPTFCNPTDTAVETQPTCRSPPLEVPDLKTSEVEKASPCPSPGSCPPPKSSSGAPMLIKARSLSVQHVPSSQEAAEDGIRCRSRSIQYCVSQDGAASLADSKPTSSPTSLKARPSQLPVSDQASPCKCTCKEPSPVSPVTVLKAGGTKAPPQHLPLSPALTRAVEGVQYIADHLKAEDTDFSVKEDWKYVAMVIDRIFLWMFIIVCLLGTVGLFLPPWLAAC
Chain of Neuronal acetylcholine receptor; alpha4/beta2 (P12390 whole entry): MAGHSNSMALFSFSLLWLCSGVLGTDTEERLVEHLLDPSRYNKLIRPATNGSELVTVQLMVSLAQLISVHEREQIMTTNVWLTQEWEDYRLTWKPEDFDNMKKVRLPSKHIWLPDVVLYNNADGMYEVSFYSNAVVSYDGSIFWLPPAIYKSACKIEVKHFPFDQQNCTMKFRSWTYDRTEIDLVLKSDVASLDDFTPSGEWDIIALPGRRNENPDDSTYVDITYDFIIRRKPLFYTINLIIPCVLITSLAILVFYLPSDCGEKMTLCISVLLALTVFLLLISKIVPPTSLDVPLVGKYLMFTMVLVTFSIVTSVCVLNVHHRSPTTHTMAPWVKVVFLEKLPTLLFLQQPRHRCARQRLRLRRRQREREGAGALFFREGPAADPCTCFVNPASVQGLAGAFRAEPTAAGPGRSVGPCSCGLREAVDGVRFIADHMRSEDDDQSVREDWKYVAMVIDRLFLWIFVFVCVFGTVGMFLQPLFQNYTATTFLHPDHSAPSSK

Compound	Ki [1]	Ki [2]	Ratio Ki (Rattus norvegicus)
Clc1ccc(N2CC3CC(C2)N3)nn1	0.168 nM	25 nM	149
Clc1ccc(N2CC3CC(C2)N3)cn1	0.023 nM	4.1 nM	178
Brc1ccc(N2CC3CC(C2)N3)cn1	0.039 nM	50.5 nM	1300
O=[N+]([O-])c1ccc(N2CC3CC(C2)N3)cc1	1.2 nM	28000 nM	23300
c1cncc(N2CC3CC(C2)N3)c1	0.056 nM	1.36 nM	24.3
CN1C2CC1CN(c1ccc(Cl)nc1)C2	0.43 nM	20 nM	46.5
